Consider four molecules from ChEMBL document CHEMBL3826901, “Design, synthesis, and mode of action studies of a mitomycin tetramer inducing double activations with a single probe” (Bioorg Med Chem, 2016).

The nature of data set [1]: Prodrug activation in Tris HCl methanolic solution assessed as half-life at 0.015 mM at pH 7.4 using 20 equiv of GSH by UV-visible spectrophotometry. The note with it: pH 7.4, 15 µM. The method in brief: (§1)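 Mitomycin (from 1.0 mM methanolic stock) was in 0.1 M Tris-HCl methanolic buffer, 'pH' 7.4, at 25 °C. Nucleophile was added from methanolic stock (final 0.06–1.5 mM). UV-vis scans (200–500 nm) ran beyond two half-lives. Pseudo-first-order kobs and t1/2 were derived from 370 nm absorbance. Final 'pH' was within ±0.1 units. Runs were in duplicate and averaged.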

Data set [2] is described as follows: Prodrug activation in Tris HCl methanolic solution at 0.015 mM at pH 7.4 using 10 equiv of Et3P by UV-visible spectrophotometry. The note with it: buffer, pH 7.4, 15 µM. The method in brief: as §1
Data set [3] is described as follows: Prodrug activation in Tris HCl methanolic solution assessed as half-life at 0.015 mM at pH 7.4 using 20 equiv of Et3P by UV-visible spectrophotometry. The note with it: buffer, pH 7.4, 15 µM. The procedure, abridged:
as §1

Data set [4] is described as follows: Prodrug activation in Tris HCl methanolic solution at 0.015 mM at pH 7.4 using 20 equiv of L-DTT by UV-visible spectrophotometry. Conditions: buffer, pH 7.4, 15 µM. The method in brief: as §1
Data set [5] has as its system Escherichia coli. In words: Induction of interstrand cross-linking in EcoR1-linearized Escherichia coli pBR322 plasmid DNA at 0.10 mM after 2 hrs using 5 equiv of Et3P by ethidium bromide staining based alkaline agarose gel electrophoresis. The procedure, abridged: (§2)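 EcoRI-linearized pBR322 DNA in aqueous Tris-HCl pH 7.4 was N2-deaerated for 15 min. Mitomycin (from 5 mM DMSO stock) and Et3P (5 equiv) were added, then incubated 2 h at room temperature. Purified DNA was run on a denaturing alkaline agarose gel (40 mM NaOH, 1 mM EDTA) with a HindIII-digested λ marker. The gel was neutralized and ethidium bromide-stained, and the cross-linked band quantified.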

Data set [6] can be described thus: Prodrug activation in Tris HCl methanolic solution at 0.015 mM at pH 7.4 using 10 equiv of L-DTT by UV-visible spectrophotometry. Conditions: buffer, pH 7.4, 15 µM. The procedure, abridged:
as §1

A short description of data set [7]: Prodrug activation in Tris HCl methanolic solution assessed as half-life at 0.015 mM at pH 7.4 using 50 equiv of Et3P by UV-visible spectrophotometry. Conditions: buffer, pH 7.4, 15 µM. The procedure, abridged:
as §1

The nature of data set [8]: Prodrug activation in Tris HCl methanolic solution at 0.015 mM at pH 7.4 using 20 equiv of Et3P by UV-visible spectrophotometry. Conditions: buffer, pH 7.4, 15 µM. The procedure, abridged: as §1
Data set [9] concerns Escherichia coli. In words: Induction of interstrand cross-linking in EcoR1-linearized Escherichia coli pBR322 plasmid DNA at 0.025 mM after 2 hrs using 5 equiv of Et3P by ethidium bromide staining based alkaline agarose gel electrophoresis. The method in brief: as §2
Data set [10] can be described thus: Prodrug activation in Tris HCl methanolic solution at 0.015 mM at pH 7.4 using 5 equiv of Et3P by UV-visible spectrophotometry. Conditions: buffer, pH 7.4, 15 µM. The method in brief:
as §1

The nature of data set [11]: Prodrug activation in Tris HCl methanolic solution assessed as half-life at 0.015 mM at pH 7.4 using 5 equiv of Et3P by UV-visible spectrophotometry. Conditions: buffer, pH 7.4, 15 µM. The method in brief: as §1
Data set [12] can be described thus: Prodrug activation in Tris HCl methanolic solution assessed as half-life at 0.015 mM at pH 7.4 using 10 equiv of Et3P by UV-visible spectrophotometry. The note with it: buffer, pH 7.4, 15 µM. The procedure, abridged: as §1
Data set [13] is described as follows: Prodrug activation in Tris HCl methanolic solution assessed as half-life at 0.015 mM at pH 7.4 using 20 equiv of L-DTT by UV-visible spectrophotometry. Conditions: buffer, pH 7.4, 15 µM. The method in brief:
as §1

Data set [14] is described as follows: Prodrug activation in Tris HCl methanolic solution at 0.015 mM at pH 7.4 using 20 equiv of GSH by UV-visible spectrophotometry. The note with it: buffer, pH 7.4, 15 µM. The procedure, abridged:
as §1

Data set [15] deals with Escherichia coli. In words: Induction of interstrand cross-linking in EcoR1-linearized Escherichia coli pBR322 plasmid DNA at 0.20 mM after 2 hrs using 5 equiv of Et3P by ethidium bromide staining based alkaline agarose gel electrophoresis. The method in brief:
as §2

Data set [16] can be described thus: Prodrug activation in Tris HCl methanolic solution assessed as half-life at 0.015 mM at pH 7.4 using 10 equiv of L-DTT by UV-visible spectrophotometry. The note with it: buffer, pH 7.4, 15 µM. The method in brief: as §1
The subject of data set [17] is Escherichia coli. In words: Induction of interstrand cross-linking in EcoR1-linearized Escherichia coli pBR322 plasmid DNA at 0.050 mM after 2 hrs using 5 equiv of Et3P by ethidium bromide staining based alkaline agarose gel electrophoresis. The procedure, abridged:
as §2

Data set [18] in a line: Prodrug activation in Tris HCl methanolic solution at 0.015 mM at pH 7.4 using 50 equiv of Et3P by UV-visible spectrophotometry. The note with it: buffer, pH 7.4, 15 µM. The method in brief:
as §1

A short description of data set [19]: Prodrug activation in Tris HCl methanolic solution at pH 7.4 using 5 equiv of Et3P by UV-visible spectrophotometry. The note with it: buffer.
Data set [20] is described as follows: Prodrug activation in Tris HCl methanolic solution at 0.030 mM at pH 7.4 using 10 equiv of Et3P by UV-visible spectrophotometry. Conditions: buffer, pH 7.4, 30 µM. The procedure, abridged:
as §1

Data set [21] is described as follows: Prodrug activation in Tris HCl methanolic solution at 0.03 mM at pH 7.4 using 5 equiv of Et3P by UV-visible spectrophotometry. Conditions: buffer, pH 7.4, 30 µM. The procedure, abridged:
as §1

Take `CO[C@@]12[C@H](COC(N)=O)C3=C(C(=O)C(C)=C(NCC(CNC4=C(C)C(=O)C5=C(C4=O)[C@@H](COC(N)=O)[C@@]4(OC)[C@H]6N[C@H]6CN54)SSC(CNC4=C(C)C(=O)C5=C(C4=O)[C@@H](COC(N)=O)[C@@]4(OC)[C@H]6N[C@H]6CN54)CNC4=C(C)C(=O)C5=C(C4=O)[C@@H](COC(N)=O)[C@@]4(OC)[C@H]6N[C@H]6CN54)C3=O)N1C[C@@H]1N[C@@H]12` (some centres undefined): the t1/2 was found to be 16.6 h in [1]; 5.76 h in data set [3]; 2.4 h in [7]; 23 h in data set [11]; 12.7 h in data set [12]; 12.7 h in [13]. Besides, the t1/2 in data set [16] was determined as 24 h. Further, the K in [2] worked out at 1.3 day⁻¹; in data set [4], 1.3 day⁻¹; in data set [6] it was 0.69 day⁻¹; in data set [8], 2.9 day⁻¹; in data set [10], 0.72 day⁻¹; in data set [14], 1 day⁻¹. Also, in data set [18], the K is 6.9 day⁻¹. Moreover, the Activity in the data set on Escherichia coli [5] was determined as 51%; with Escherichia coli [9], 17%; in the data set with Escherichia coli [15] it was 68%; with Escherichia coli [17], 41%.
Take `CO[C@@]12[C@H](COC(N)=O)C3=C(C(=O)C(C)=C(N)C3=O)N1C[C@@H]1N[C@@H]12` [MITOMYCIN]: in data set [19], the Drug metabolism result is “metabolite_notdetected”. Also, in the data set on Escherichia coli [15], the Activity came to 2%.
As to `CO[C@@]12[C@H](COC(N)=O)C3=C(C(=O)C(C)=C(NCC4CCC(CNC5=C(C)C(=O)C6=C(C5=O)[C@@H](COC(N)=O)[C@@]5(OC)[C@H]7N[C@H]7CN65)SS4)C3=O)N1C[C@@H]1N[C@@H]12` (some centres undefined), the Activity with Escherichia coli [5] came to 40.5%. The K in [20] is 1.35 day⁻¹.
Consider `CO[C@@]12[C@H](COC(N)=O)C3=C(C(=O)C(C)=C(NCC(O)CNC4=C(C)C(=O)C5=C(C4=O)[C@@H](COC(N)=O)[C@@]4(OC)[C@H]6N[C@H]6CN54)C3=O)N1C[C@@H]1N[C@@H]12` (some centres undefined), for which the Activity in the data set on Escherichia coli [5] worked out at 5%. Besides, the Drug metabolism entry in [21] is “metabolite_notdetected”.
